# Assay outcomes deposited in PubChem BioAssay by Broad Institute.
# The list is not random: actives were taken first. Their share in the collection is about 2%.
# Ecoli rRNA inh: inhibits bacterial ribosomal RNA function over humanized ribosomes. GFP signal change (wild-type ribosome), % (test concentration not listed). E. coli WT GFP vs humanized-ribosome RFP mutants, fluorescence, 24 h; hits give low values; DMSO median 0, no signal -100. 1.6% of 350,000 active;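 active = significant combined selectivity score with lowered wild-type GFP, culture density cut under 30%, mutant RFP and density less affected; inactive = any of these conditions unmet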
# RAD52 inh: RAD52 (human) annealing inhibition; P43351; recombinant RAD52 DNA annealing, FRET fluorescence; inhibition, % at 18.7 µM; 0.46% of 360,000 active;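 active = every replicate showing at least 50% inhibition; inconclusive = mean inhibition at least 50% but not in every replicate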
# Xi reactivation: X-chromosome reactivation activator | XiGFP mouse fibroblasts, % GFP-positive cells imaging, 3 d; cells co-treated with 5-aza-dC sensitizer; scaled so ellipticine positive control = 100% | activation, % at 7.58 µM | 0.055% of 360,000 active | AID 743238;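 active = mean normalized replicate activation at least 10% and every replicate at or above 10%; inconclusive = only one of the two criteria met; inactive = mean below 10% and not all replicates reach 10%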;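 note: 0% = median of on-plate neutral control wells and 100% = ellipticine 6 µM median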
#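 Material: XiGFP fibroblasts, SV40-immortalized. Buffer or medium: DMEM plus 5-aza-dC sensitizer. Compound: single concentration per compound, delivered by pin transfer. Times: 3 days compound exposure. Controls: ellipticine 6 µM.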
# E-selectin induc: induces E-selectin expression in human endothelial cells; P16581; HUVEC E-selectin immunofluorescence imaging; normalized: neutral wells 0, TNF-alpha wells 100; AID 686992; 0.37% of 260,000 active; activation, % at 7.58 µM;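 active = mean E-selectin-positive cell signal at least 10% of the positive control, reached in at least 60% of replicates, without over 20% cell loss; inconclusive = no rule given, readout overlaps actives, possibly toxicity-flagged; inactive = the rest, including those meeting only one limit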
#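 Test system: HUVEC | Signal: Immunofluorescence imaging | Read-out: Percent E-selectin-positive cells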
# PglD DTNB: PglD (C. jejuni) enzyme inhibition; inhibition, % at 12.5 µM; purified PglD enzyme, DTNB colorimetric CoA detection; 0.098% of 360,000 active; AID 602405; in the data active = inhibition above about 16%, passing the limit was not always enough; inconclusive = no clear call, values can overlap the other calls
# RAD54 branch: RAD54 (human) branch migration inhibition. RAD54 Holliday junction branch migration, FAM/BHQ fluorescence. inhibition, % at 10.4 µM. 0.14% of 360,000 active;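 active = mean normalized replicate activity at least 40 and at least half of replicates scoring 40 or more; inconclusive = only one of the two criteria met; inactive = mean below 40 and under half of replicates reaching 40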;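 note: 0% = median of neutral control wells and 100% = median of positive control wells; inhibitors cause a drop in the FAM fluorescence signal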
# Target sequence (Q92698 whole entry, looked up): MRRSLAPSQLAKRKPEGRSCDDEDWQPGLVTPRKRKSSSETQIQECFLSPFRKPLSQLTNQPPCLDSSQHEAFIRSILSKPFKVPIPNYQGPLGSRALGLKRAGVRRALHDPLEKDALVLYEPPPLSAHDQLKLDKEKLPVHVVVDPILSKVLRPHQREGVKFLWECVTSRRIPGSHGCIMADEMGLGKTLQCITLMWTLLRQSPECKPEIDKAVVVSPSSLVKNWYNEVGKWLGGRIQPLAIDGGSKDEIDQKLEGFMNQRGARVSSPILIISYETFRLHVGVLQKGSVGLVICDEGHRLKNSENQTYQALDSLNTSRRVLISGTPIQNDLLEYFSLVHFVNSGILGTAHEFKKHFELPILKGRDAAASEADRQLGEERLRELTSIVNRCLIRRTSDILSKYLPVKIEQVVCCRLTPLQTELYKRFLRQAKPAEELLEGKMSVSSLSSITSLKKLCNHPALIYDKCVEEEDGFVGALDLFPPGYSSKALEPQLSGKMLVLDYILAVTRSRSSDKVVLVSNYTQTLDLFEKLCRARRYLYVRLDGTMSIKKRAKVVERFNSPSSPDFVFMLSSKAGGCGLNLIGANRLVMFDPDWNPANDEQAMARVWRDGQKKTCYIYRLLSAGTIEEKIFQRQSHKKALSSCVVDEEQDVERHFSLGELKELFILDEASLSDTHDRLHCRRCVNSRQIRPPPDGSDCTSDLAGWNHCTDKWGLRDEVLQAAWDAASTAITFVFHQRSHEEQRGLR
# AID977621: wild-type E. coli growth inhibition versus H69 humanized strain – H69 mutant RFP, wild-type GFP, cherry-pick, dose response; shares compounds with Ecoli rRNA inh; fluorescence, 24 h; activity change, negative = inhibition at 50 µM; 1,900 tested, under 10 active; AID 977621;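 active = Wild-type ribosome reporter drop at least double the humanized mutant ribosome reporter drop, growth loss under a set limit; inconclusive = no clear call, values can overlap the other calls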;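 note: wild-type GFP and H69 mutant RFP strains grown together 50/50 in each well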
# AID977628: E. coli growth inhibition, wild-type GFP versus h24 humanized RFP strain, dose response, h24 mutant RFP vs wild-type GFP, cherry-pick. shares compounds with Ecoli rRNA inh. E. coli WT GFP strain growth, fluorescence, 24 h. activity change, negative = inhibition at 50 µM. 1,900 tested, under 10 active. AID 977628;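 active = compound lowering the normal-ribosome reporter at least twice as much as the humanized-ribosome reporter, growth loss under a set limit; inconclusive = no clear call, values can overlap the other calls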;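 note: wild-type GFP and h24 humanized RFP strains co-cultured 1 to 1 per well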
# * marks the source's active call; other numbers are inactive results; ? = inconclusive; nt = no result given.
SMILES,Ecoli rRNA inh,RAD52 inh,Xi reactivation,E-selectin induc,PglD DTNB,RAD54 branch,AID977621,AID977628
Cc1ccc(S(=O)(=O)Nc2cc(-c3ccccc3)nn2C)cc1,-19,-14,0,0,1,-2,nt,nt
O=C(NCCN1CCCC1)c1ccc2c(c1)N(Cc1cccc(Cl)c1)C(=O)c1ccccc1S2(=O)=O,8,-11,0,nt,1,4,nt,nt
O=C(Nc1ccccc1N1CCOCC1)C1CCCCN1S(=O)(=O)c1ccccc1 (stereo unspecified),-31*,-30,0,3,nt,nt,-11,-17
CCOCCCNC(=O)C(NC(=O)c1ccccc1O)c1ccc(C)cc1 (stereo unspecified),-19*,-4,0,nt,nt,nt,-6.3,-2.6
CCC(=O)Nc1ccc2c(c1)OC[C@@H](C)N(C(=O)CN1CCOCC1)C[C@@H](C)[C@@H](OC)CN(C)C2=O,0,15,0,0,-2,3,nt,nt
COc1ccc2nc(C)cc(Nc3ccccc3OC)c2c1,nt,-12,0,0,2,4,nt,nt
O=C(NCCc1ccc(O)cc1)c1[nH]c(C(F)(F)F)nc1-c1ccccc1,-23*,-4,0,3,-4,7,-2.2,?
O=C(CC1C(=O)N(c2ccc(Cl)cc2)C(=S)N1CCc1ccncc1)Nc1ccc(F)cc1 (stereo unspecified),-21*,-9,nt,nt,nt,-9,-6.7,nt
c1ccc2oc(-c3[nH]ncc3CN(Cc3ccncc3)CC3CCCO3)cc2c1 (stereo unspecified),-11,-20,0,0,1,7,nt,nt
Cc1noc(C)c1NC(=O)N(C)C[C@H]1Oc2ncc(C#CCC(C)C)cc2C(=O)N([C@H](C)CO)C[C@@H]1C,5,5,-1,1,-3,3,nt,nt
CS(=O)(=O)N(CC(=O)N1CCc2ccccc2C1)c1cccc(Br)c1,-23*,-10,0,nt,5,-7,-7.3,?
O=C(NCCCN1CCOCC1)NC1CCCCC1,nt,nt,nt,nt,-11,-1,nt,nt
COc1ccccc1S(=O)(=O)N[C@H]1CC[C@@H](CCNC(=O)C2CC2)O[C@@H]1CO,2,6,1,0,1,1,nt,nt
CC(=O)c1c(N2CCOCC2)nc2ccc(Cl)cc2c1-c1ccccc1,-19*,-11,0,nt,nt,nt,0.093,nt
O=S(=O)(Nc1ccccc1N1CCCCC1)c1cccs1,-33*,-12,0,0,-5,-1,-4.5,-8.4
Cc1ccc(S(=O)(=O)N(C)C[C@@H]2OCCCC[C@@H](C)Oc3ccc(NC(=O)CCCN(C)C)cc3C(=O)N([C@@H](C)CO)C[C@@H]2C)cc1,1,25,0,nt,-5,-4,nt,nt
COc1ccccc1OCCCN1CCC(C(O)(c2ccccc2)c2ccccc2)CC1,-16,9,0,0,nt,nt,nt,nt
CC1CN(CC(=O)Nc2nc3ccccc3s2)CC(C)O1 (stereo unspecified),-15*,-22,0,nt,5,3,5.1,?
Cc1ccc2nc(-c3cccnc3)c(Nc3ccccc3C)n2c1,1,-13,0,0,-2,-6,nt,nt
COc1cc(-c2cc3nc(NCCc4ccncc4)ccn3n2)cc(OC)c1OC,-18*,-1,0,0,-1,12,nt,?
O=C(c1cccc(F)c1)N1CCCCN2[C@@H](CO)[C@@H](c3ccc(-c4cncnc4)cc3)[C@@H]2C1,2,-10,0,0,-2,9,nt,nt
Brc1ccc(-c2nc3c4ccccc4ccn3c2Cc2ccccc2)cc1,-22*,-10,0,1,nt,nt,9.1,0.43
CCc1nnc(NS(=O)(=O)c2ccc(NC(=O)c3cccc(Cl)c3)cc2)s1,-17*,0,0,5,nt,nt,?,?
COc1cc2c(c(OC)c1OC)C(c1ccc3c(c1)OCO3)CC(=O)O2 (stereo unspecified),-20*,1,0,-7,-3,1,-20,-8.5
Cc1cc(CNC(=O)c2cc(-c3ccccc3)nc3ccccc23)nn1C,-24*,-14,0,nt,nt,nt,-7.1,-14
SMILES,Ecoli rRNA inh,RAD52 inh,Xi reactivation,E-selectin induc,PglD DTNB,RAD54 branch,AID977621,AID977628
COc1ccc(-c2csc(NC(=O)c3ccccc3S(C)(=O)=O)n2)cc1,-36*,-8,0,0,nt,nt,-6.3,?
COc1ccc(S(=O)(=O)N[C@H]2CC[C@@H](CC(=O)O)O[C@@H]2CO)cc1,-1,-8,0,0,0,-3,nt,nt
CCC1(C)Cc2ccccc2-c2nc(NCCCO)n(-c3ccccc3)c(=O)c21 (stereo unspecified),nt,nt,nt,nt,nt,-2,nt,nt
CCc1csc(N2[C@H](CO)[C@H](c3ccccc3)[C@@H]2CNCCOC)n1,1,nt,0,1,1,0,nt,nt
CCNc1nc(N)c(C(=C(C#N)C#N)c2ccccc2)s1,nt,nt,nt,nt,1,18,nt,nt
CCOc1ccc(C(=O)Nc2ccc3nc(N4CCN(CC)CC4)cc(C)c3c2)cc1,4,11,0,nt,-2,5,nt,nt
Oc1ccc(-c2csc(Nc3ncccn3)n2)cc1,-17*,2,0,1,nt,nt,-21,-15
CCCC#Cc1ccc([C@H]2[C@H]3CN(C(=O)c4ccccc4)CC(=O)N3[C@H]2CO)cc1,4,-8,0,0,nt,nt,nt,nt
Cc1cc(Cl)ccc1OCCCC(=O)OCC(N)=O,-18*,-21,0,?,6,-9,-20,?
Cc1ccc(-n2nnnc2CNC(=O)c2ccc([N+](=O)[O-])o2)cc1C,-20*,-9,0,0,nt,nt,?,0.065
CCc1ccc(NC(=O)CCc2c(C)nn(-c3ccc(N4CCCCC4)nn3)c2C)cc1,-23*,-1,0,nt,5,1,4.5,?
C[C@@H]1CN([C@H](C)CO)C(=O)c2cccc(NC(=O)Nc3ccc4c(c3)OCO4)c2O[C@@H]1CN(C)C(=O)Nc1ccc2c(c1)OCO2,-19*,0,0,1,-1,-3,-10,?
C/C=C/c1ccc([C@H]2[C@@H](CO)N(CC3CC3)C23CN(S(C)(=O)=O)C3)cc1,1,-30,0,0,nt,nt,nt,nt
